According to publication PMC6720533 (Biomolecules & Therapeutics, 2019):

Experiments:
recombinant human CK2α1 = recombinant human CK2α1 (Homo sapiens, UniProt P68400); experiment: CK2 kinase activity assay; format: biochemical; details: 60 min
Summary of the method: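 Recombinant human CK2α1 (50 ng) was incubated with 2.5 μg CK2α1 substrate, 10 μM ATP, and test compound, reference inhibitor or DMSO for 60 min at room temperature. ADP-Glo reagent stopped the reaction and depleted remaining ATP. Detection reagent then converted ADP to ATP for luciferase/luciferin luminescence, which tracks the ADP formed as the measure of kinase activity.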

Jurkat cells [1] = experiment: Proliferation, viable cell count by trypan blue exclusion; format: cell-based, human; details: 72 h
Summary of the method: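 Human B-ALL (SEM, RS4;11) and T-ALL (Jurkat, CEM) lines were grown with 10% heat-inactivated FBS and penicillin/streptomycin at 37°C, 5% CO2. Cells took test compound at 0.1–5.0 μM (methods: 0.5–5.0 μM) or DMSO for up to 72 h. Viable cells were counted by trypan blue exclusion and expressed relative to control (100%). IC50 came from three separate experiments, each in triplicate.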

RS4;11 cells = experiment: Apoptosis, Annexin V FITC / propidium iodide flow cytometry; format: cell-based, human; details: RS4;11, 5 μM, 72 h; DMSO 11.7%
CDK9/cyclin T1 = CDK9/cyclin T1 (Homo sapiens, UniProt P50750); experiment: Kinase activity screening; format: biochemical; details: FX-9 at 2.5 μM, ATP at Km (45 μM)
Summary of the method: (§1)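 Radiometric substrate-phosphorylation screen covering a panel of 58 human kinases run by a contract service. […] Activity is given as a percentage of mean activity in positive control samples (100%). Values <30% were scored strong hits, 30–70% partial hits and >70% no hit.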

PKCθ = PKCθ (Homo sapiens, UniProt Q04759); experiment: Kinase activity screening; format: biochemical; details: FX-9 at 2.5 μM, ATP at Km (15 μM)
Summary of the method: (§2)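 Radiometric kinase-panel screen of 58 human kinases, measuring substrate phosphorylation. […] Activity is given as % of the mean positive-control kinase activity (100%). Below 30% counts as a strong hit, 30–70% as a partial hit, and above 70% as no hit.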

CaMKI = CaMKI (Homo sapiens, UniProt Q14012); experiment: Kinase activity screening; format: biochemical; details: FX-9 at 2.5 μM, ATP at Km (200 μM)
Summary of the method: as §1

pSTAT3 = experiment: Western blot, SEM cells; format: cell-based, human; details: 2.5 μM or 5.0 μM, 48 h
Summary of the method: (§3)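 SEM or RS4;11 cells took DMSO, 2.5 or 5.0 μM test compound for 48 h. Cells (1–5×10^6) were lysed in RIPA buffer with sonication, run on SDS gels, blotted to PVDF and imaged by near-infrared fluorescence. Bands were normalised to GAPDH, and the phospho/total protein ratio was set relative to DMSO control (=1).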

cleaved caspase 3 = experiment: Western blot, SEM cells; format: cell-based, human; details: 2.5 μM and 5.0 μM, 48 h
Summary of the method: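 SEM and RS4;11 cells were exposed to 2.5 or 5.0 μM test compound, or DMSO, for 48 h. Lysates of 1–5×10^6 cells were made in RIPA buffer with sonication. Cleaved caspase 3 was detected by western blot on PVDF with near-infrared imaging, using GAPDH as loading control.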

Mnk2 = Mnk2 (Homo sapiens, UniProt Q9HBH9); experiment: Kinase activity screening; format: biochemical; details: FX-9 at 2.5 μM, ATP at Km (120 μM)
Summary of the method: as §1

mTOR = mTOR (Homo sapiens, UniProt P42345); experiment: Kinase activity screening; format: biochemical; details: FX-9 at 2.5 μM, ATP at Km (70 μM)
Summary of the method: as §2

CDK2/cyclinA = CDK2/cyclinA (Homo sapiens, UniProt P24941); experiment: Kinase activity screening; format: biochemical; details: FX-9 at 2.5 μM, ATP at Km (45 μM)
Summary of the method: as §1

MLK1 = MLK1 (Homo sapiens, UniProt P80192); experiment: Kinase activity screening; format: biochemical; details: FX-9 at 2.5 μM, ATP at Km (45 μM)
Summary of the method: as §1

CDK7/cyclinH/MAT1 = CDK7/cyclinH/MAT1 (Homo sapiens, UniProt P50613); experiment: Kinase activity screening; format: biochemical; details: FX-9 at 2.5 μM, ATP at Km (90 μM)
Summary of the method: as §1

Rsk1 = Rsk1 (Homo sapiens, UniProt Q15418); experiment: Kinase activity screening; format: biochemical; details: FX-9 at 2.5 μM, ATP at Km (45 μM)
Summary of the method: as §2

PI3 Kinase (p110d/p85a) = PI3 Kinase (p110d/p85a) (Homo sapiens, UniProt O00329); experiment: Kinase activity screening; format: biochemical; details: FX-9 at 2.5 μM, ATP at Km (200 μM)
Summary of the method: as §1

MEK1 = MEK1 (Homo sapiens, UniProt Q02750); experiment: Kinase activity screening; format: biochemical; details: FX-9 at 2.5 μM, ATP at Km (10 μM)
Summary of the method: as §1

TAK1 = TAK1 (Homo sapiens, UniProt O43318); experiment: Kinase activity screening; format: biochemical; details: FX-9 at 2.5 μM, ATP at Km (45 μM)
Summary of the method: as §2

PKCα = PKCα (Homo sapiens, UniProt P17252); experiment: Kinase activity screening; format: biochemical; details: FX-9 at 2.5 μM, ATP at Km (45 μM)
Summary of the method: as §1

SEM cells = experiment: WST-1 metabolic activity assay; format: cell-based; details: Homo sapiens, 72 h, read-out: metabolic activity
Summary of the method: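 Test compound came from a 10 mM DMSO stock. Cells were seeded at 5×10^4/well in triplicate with 5 or 10 μM final compound; controls got matched DMSO. After 72 h at 37°C, 5% CO2, WST-1 was added for a further 3 h. Absorbance was read at 450 nm (reference 620 nm), and metabolic activity given as % of DMSO control.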

Jurkat cells [2] = experiment: Apoptosis, Annexin V FITC / propidium iodide flow cytometry; format: cell-based, human; details: 5 μM, 72 h, DMSO 18.7%
p-p38 = experiment: Western blot, SEM cells; format: cell-based, human; details: 2.5 μM or 5.0 μM, 48 h
Summary of the method: as §3

PI3 Kinase (p120g) = PI3 Kinase (p120g) (Homo sapiens, UniProt P48736); experiment: Kinase activity screening; format: biochemical; details: FX-9 at 2.5 μM, ATP at Km (100 μM)
Summary of the method: as §1

ALK = ALK (Homo sapiens, UniProt Q9UM73); experiment: Kinase activity screening; format: biochemical; details: FX-9 at 2.5 μM, ATP at Km (200 μM)
Summary of the method: as §1

MAPKAP-K2 = MAPKAP-K2 (Homo sapiens, UniProt P49137); experiment: Kinase activity screening; format: biochemical; details: FX-9 at 2.5 μM, ATP at Km (90 μM)
Summary of the method: as §1

PKG1α = PKG1α (Homo sapiens, UniProt Q13976); experiment: Kinase activity screening; format: biochemical; details: FX-9 at 2.5 μM, ATP at Km (90 μM)
Summary of the method: as §2

Abl = Abl (Homo sapiens, UniProt P00519); experiment: Kinase activity screening; format: biochemical; details: FX-9 at 2.5 μM, ATP at Km (45 μM)
Summary of the method: as §1

Chain of recombinant human CK2α1 (P68400 whole entry): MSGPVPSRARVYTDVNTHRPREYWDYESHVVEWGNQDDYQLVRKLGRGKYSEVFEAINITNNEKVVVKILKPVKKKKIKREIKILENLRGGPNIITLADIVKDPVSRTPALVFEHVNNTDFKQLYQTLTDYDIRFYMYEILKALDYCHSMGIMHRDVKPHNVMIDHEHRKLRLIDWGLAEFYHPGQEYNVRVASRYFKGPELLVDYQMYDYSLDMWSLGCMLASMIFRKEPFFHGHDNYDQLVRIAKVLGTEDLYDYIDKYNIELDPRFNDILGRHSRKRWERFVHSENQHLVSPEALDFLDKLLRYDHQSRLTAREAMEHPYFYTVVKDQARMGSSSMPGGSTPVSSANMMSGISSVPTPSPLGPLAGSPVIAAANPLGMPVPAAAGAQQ
Chain of MEK1 (Q02750 whole entry): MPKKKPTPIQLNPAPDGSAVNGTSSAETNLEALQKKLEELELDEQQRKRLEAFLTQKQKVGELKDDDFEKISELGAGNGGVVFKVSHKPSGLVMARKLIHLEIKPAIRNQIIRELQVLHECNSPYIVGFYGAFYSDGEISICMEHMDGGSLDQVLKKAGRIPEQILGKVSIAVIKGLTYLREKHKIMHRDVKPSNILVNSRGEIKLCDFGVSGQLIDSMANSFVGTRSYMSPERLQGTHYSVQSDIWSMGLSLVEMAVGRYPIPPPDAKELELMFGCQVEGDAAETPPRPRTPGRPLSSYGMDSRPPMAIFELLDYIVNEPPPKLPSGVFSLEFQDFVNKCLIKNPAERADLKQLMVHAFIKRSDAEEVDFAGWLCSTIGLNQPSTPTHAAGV
Chain of PKCθ (Q04759 whole entry): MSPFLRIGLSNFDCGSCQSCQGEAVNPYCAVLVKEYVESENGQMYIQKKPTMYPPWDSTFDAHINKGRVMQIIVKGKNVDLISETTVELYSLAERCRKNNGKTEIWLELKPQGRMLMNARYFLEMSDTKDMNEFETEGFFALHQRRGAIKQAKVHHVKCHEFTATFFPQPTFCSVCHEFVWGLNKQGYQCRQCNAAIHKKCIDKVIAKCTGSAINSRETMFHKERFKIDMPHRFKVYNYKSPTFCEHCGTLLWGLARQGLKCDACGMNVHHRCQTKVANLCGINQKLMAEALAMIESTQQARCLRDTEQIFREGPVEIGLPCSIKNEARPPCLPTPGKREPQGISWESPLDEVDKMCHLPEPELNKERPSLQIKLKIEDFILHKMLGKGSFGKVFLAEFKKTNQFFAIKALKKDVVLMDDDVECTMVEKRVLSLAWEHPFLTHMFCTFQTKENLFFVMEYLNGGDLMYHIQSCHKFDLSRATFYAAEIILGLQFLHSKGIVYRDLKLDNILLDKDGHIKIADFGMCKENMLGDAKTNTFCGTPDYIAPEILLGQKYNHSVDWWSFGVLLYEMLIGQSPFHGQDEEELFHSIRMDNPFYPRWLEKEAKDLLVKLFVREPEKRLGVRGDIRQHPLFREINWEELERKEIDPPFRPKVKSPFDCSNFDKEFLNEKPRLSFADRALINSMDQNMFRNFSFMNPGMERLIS
Chain of CDK9/cyclin T1 (P50750 whole entry): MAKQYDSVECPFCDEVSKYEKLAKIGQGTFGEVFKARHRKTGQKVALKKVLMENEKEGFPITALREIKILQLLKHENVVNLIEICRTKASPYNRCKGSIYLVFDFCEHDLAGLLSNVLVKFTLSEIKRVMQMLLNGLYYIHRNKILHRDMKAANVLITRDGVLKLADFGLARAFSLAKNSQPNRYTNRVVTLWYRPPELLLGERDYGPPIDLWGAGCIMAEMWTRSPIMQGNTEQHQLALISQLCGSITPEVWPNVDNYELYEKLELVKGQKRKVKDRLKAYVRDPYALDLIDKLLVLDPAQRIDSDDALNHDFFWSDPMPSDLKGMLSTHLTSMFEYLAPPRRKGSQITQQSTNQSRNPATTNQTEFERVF
Chain of CDK9/cyclin T1 (O60563 whole entry partner): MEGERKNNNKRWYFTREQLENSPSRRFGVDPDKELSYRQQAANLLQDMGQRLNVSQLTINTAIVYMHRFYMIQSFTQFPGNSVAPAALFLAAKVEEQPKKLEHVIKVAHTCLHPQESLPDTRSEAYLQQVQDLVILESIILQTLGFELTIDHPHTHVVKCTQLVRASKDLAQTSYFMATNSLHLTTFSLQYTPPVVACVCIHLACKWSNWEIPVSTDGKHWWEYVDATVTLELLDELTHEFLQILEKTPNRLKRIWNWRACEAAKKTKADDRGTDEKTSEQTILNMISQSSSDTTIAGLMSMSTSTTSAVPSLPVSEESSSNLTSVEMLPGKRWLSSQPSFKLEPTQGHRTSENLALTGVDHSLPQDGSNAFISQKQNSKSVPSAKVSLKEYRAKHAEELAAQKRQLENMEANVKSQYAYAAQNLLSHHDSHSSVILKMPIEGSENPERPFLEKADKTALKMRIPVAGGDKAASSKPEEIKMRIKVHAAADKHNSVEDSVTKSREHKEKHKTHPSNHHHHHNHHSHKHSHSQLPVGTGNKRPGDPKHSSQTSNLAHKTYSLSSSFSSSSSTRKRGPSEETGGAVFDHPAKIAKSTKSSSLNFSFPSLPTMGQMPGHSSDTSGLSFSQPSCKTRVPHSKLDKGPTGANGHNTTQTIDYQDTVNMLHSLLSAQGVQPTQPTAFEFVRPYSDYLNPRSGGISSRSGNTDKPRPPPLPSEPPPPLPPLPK
Chain of Rsk1 (Q15418 whole entry): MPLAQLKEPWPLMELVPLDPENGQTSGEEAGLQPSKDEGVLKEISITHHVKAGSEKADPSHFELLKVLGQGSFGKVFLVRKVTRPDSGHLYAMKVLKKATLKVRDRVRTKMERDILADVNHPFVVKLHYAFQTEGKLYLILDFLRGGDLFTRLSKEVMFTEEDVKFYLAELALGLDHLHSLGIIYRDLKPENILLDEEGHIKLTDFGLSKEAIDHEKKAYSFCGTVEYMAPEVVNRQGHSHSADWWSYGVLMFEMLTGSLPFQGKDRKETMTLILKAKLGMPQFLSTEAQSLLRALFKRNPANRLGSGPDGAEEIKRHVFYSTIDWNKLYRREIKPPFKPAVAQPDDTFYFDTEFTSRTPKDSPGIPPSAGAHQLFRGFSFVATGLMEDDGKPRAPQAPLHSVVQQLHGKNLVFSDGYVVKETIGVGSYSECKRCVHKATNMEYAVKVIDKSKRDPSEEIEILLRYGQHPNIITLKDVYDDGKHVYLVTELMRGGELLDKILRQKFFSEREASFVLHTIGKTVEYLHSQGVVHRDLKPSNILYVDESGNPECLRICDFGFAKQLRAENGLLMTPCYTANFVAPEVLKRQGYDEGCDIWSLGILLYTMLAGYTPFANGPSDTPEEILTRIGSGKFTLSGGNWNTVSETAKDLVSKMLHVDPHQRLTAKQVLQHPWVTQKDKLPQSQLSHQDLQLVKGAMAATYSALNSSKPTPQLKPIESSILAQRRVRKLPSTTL
Chain of CaMKI (Q14012 whole entry): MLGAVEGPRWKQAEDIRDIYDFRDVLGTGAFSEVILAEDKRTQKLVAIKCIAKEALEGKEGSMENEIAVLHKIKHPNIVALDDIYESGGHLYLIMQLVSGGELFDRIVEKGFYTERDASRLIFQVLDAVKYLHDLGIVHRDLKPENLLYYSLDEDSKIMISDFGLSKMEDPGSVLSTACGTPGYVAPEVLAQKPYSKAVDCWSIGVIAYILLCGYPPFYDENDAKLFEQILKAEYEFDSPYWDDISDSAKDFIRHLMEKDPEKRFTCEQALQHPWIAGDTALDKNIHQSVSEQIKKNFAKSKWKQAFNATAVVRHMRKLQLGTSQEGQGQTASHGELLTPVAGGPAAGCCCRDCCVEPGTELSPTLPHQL
Chain of TAK1 (O43318 1-303 limits assumed): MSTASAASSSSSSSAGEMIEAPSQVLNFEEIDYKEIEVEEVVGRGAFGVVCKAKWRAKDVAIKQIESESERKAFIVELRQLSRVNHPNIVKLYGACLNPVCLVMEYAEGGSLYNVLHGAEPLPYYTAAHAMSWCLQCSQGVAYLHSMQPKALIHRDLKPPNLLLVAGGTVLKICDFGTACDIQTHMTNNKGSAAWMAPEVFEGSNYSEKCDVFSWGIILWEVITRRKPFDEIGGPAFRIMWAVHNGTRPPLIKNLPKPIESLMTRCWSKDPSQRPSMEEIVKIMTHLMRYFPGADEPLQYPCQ
Chain of MAPKAP-K2 (P49137 whole entry): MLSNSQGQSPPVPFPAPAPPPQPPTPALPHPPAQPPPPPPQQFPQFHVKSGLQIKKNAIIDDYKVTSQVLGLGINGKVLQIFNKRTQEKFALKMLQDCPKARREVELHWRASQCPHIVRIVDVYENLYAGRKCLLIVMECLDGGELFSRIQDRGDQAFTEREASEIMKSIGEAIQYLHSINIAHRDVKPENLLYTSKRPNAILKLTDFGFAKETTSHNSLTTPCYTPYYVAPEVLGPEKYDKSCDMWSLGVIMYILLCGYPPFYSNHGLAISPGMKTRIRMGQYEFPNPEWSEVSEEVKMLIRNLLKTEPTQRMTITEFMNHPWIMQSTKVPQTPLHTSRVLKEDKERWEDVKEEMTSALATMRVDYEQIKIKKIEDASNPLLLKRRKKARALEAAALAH
Chain of Mnk2 (Q9HBH9 whole entry): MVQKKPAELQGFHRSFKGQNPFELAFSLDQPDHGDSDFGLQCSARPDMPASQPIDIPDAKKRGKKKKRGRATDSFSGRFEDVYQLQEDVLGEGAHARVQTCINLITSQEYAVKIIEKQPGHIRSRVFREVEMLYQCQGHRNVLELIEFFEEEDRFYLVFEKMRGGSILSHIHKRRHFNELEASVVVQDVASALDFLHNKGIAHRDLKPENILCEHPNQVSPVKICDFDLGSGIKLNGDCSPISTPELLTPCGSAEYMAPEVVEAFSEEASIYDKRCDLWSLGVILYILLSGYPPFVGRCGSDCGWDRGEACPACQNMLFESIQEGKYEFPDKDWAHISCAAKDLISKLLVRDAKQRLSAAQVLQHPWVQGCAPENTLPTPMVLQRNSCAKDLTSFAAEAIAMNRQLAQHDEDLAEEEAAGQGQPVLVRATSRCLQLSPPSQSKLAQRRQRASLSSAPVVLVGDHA

- CK2 enzyme activity (recombinant human CK2α1; 10 μM FX-9, 10 μM ATP): not changed significantly
- CK2 enzyme activity (recombinant human CK2α1; increasing concentrations, 10 μM ATP): No changes of CK2 enzyme activity
- IC50 (Jurkat cells [1]; Homo sapiens, read-out: IC50 based on proliferation): 1.67 ± 0.03 µM
- Kinase activity (% control) (CDK9/cyclin T1): 86 % control
- Kinase activity (% control) (PKCθ): 96 % control
- Kinase activity (% control) (CaMKI): 100 % control
- Kinase activity (% control) (Mnk2): 90 % control
- Kinase activity (% control) (mTOR): 100 % control
- Kinase activity (% control) (CDK2/cyclinA): 90 % control
- Kinase activity (% control) (MLK1): 84 % control
- Kinase activity (% control) (CDK7/cyclinH/MAT1): 91 % control
- Kinase activity (% control) (Rsk1): 95 % control
- Kinase activity (% control) (PI3 Kinase (p110d/p85a)): 100 % control
- Kinase activity (% control) (MEK1): 90 % control
- Kinase activity (% control) (TAK1): 87 % control
- Kinase activity (% control) (PKCα): 99 % control
- Kinase activity (% control) (PI3 Kinase (p120g)): 98 % control
- Kinase activity (% control) (ALK): 112 % control
- Kinase activity (% control) (MAPKAP-K2): 87 % control
- Kinase activity (% control) (PKG1α): 98 % control
- Kinase activity (% control) (Abl): 96 % control
Structure (SMILES): Cc1ccc(-c2cc3ccccc3c(N)n2)cc1 [FX-9, 3-(p-Tolyl)isoquinolin-1-amine]
- Proliferation compared to control cells (100%) (Jurkat cells [1]; 2.5 μM): 16.3%
- Apoptosis (total of early apoptotic and late apoptotic and necrotic cells) (RS4;11 cells): 84.6%
- pSTAT3 level (western blot) (pSTAT3): reduced
- cleaved caspase 3 protein (western blot) (cleaved caspase 3): increased amount of cleaved caspase 3
- activity at 5 µM (SEM cells): 1.2%
- activity at 10 µM (SEM cells): 0.6%
- Apoptosis (total of early apoptotic and late apoptotic and necrotic cells) (Jurkat cells [2]): 48.7%
- p-p38 level (western blot) (p-p38): reduced
